Assay results from different studies.
Compare with care: the assays were run in different laboratories.
Target: Casein kinase I isoform alpha (CSNK1A1, Homo sapiens, UniProt P48729)

Nc1c(C(=O)NCc2ccc(C(=O)NCCCC3CCCCC3)cc2)cnn1-c1ccccc1  remaining binding (cell-free assay; competition with immobilised ligand; 0.1 µM): 100%
CCN1CCN(Cc2ccc(NC(=O)c3ccc(C)c(Oc4ccnc5[nH]ccc45)c3)cc2C(F)(F)F)CC1  inhibition (target engagement in cells; inhibitor; chemoproteomics; A-375; 5 µM): -60.9%
Cc1ccc(NC(=O)c2ccc(CN3CCN(C)CC3)cc2)cc1Nc1nccc(-c2cccnc2)n1  activity vs control (enzyme activity; inhibitor; 0.5 µM): 102%
Cc1ccc(C(=O)NCc2ccsc2)cc1C#Cc1cn(C(C)C)c2ncnc(N)c12  activity vs control (enzyme activity; inhibitor; 1 µM): 86%
C[S+]([O-])c1ccc(-c2nc(-c3ccncc3)c(-c3ccc(F)cc3)[nH]2)cc1 (stereo not shown)  remaining signal (cell-free assay; 0.5 µM): 63.9%
CCN1CCN(Cc2ccc(NC(=O)c3ccc(C)c(/C=C/c4cnc5[nH]ccc5c4OC)c3)cc2C(F)(F)F)CC1  inhibition (target engagement in cells; inhibitor; chemoproteomics; A-375; 50 nM): -59.4%
CN(C)C(=O)Cn1cc(-c2nc([C@@](C)(c3ccc(-c4cnc(N)nc4)cc3)C3CC3)no2)cn1  remaining binding (cell-free assay; competition with immobilised ligand; 1 µM): 100%
COc1cc2ncnc(Nc3ccc(F)c(Cl)c3)c2cc1OCCCN1CCOCC1  remaining signal (cell-free assay; 0.5 µM): 98.6%
Cc1sc(C(=O)NC2COC2)cc1-n1cc(NC(=O)Nc2c(F)cccc2Cl)cn1  remaining activity (enzyme activity; inhibitor; 10 µM): 81.1%
CCCCNc1ncc2c(-c3ccc(F)cc3)nn(C[C@H]3CC[C@H](N)CC3)c2n1  inhibition (target engagement in cells; inhibitor; chemoproteomics; 20 mM): 79.3%
O=C(Nc1cnn(-c2csc(C(=O)NC3COC3)c2)c1)Nc1ccccc1Cl  remaining activity (enzyme activity; inhibitor; 5 µM): 98.5%
Nc1ncnc2occ(-c3ccc(NC(=O)Nc4cc(C(F)(F)F)ccc4F)cc3)c12  remaining activity (enzyme activity; inhibitor; 20 µM): 3.7%
CC(C)(O)[C@H]1CC[C@H](Nc2ccc3ncc(-c4cccc(C(F)(F)F)c4)n3n2)CC1  remaining activity (enzyme activity; inhibitor; 1 µM): 91.4%
CC(C)(C)c1nc2c(s1)c1nc(N)ncc1c1ccc(NS(=O)(=O)c3c(F)cccc3F)c(F)c12  remaining activity (enzyme activity; inhibitor; radiometric; 1 µM): 86%
Nc1cnc(N2CCc3cc(S(=O)(=O)Nc4c(F)cc(Cl)cc4F)cc(N4CCCC4=O)c32)nc1  remaining binding (cell-free assay; competition with immobilised ligand; 1 µM): 100%
O=C1Cc2c([nH]c3ccc(Br)cc23)-c2ccccc2N1  remaining signal (cell-free assay; 0.5 µM): 95.1%
CN(CCCC(F)(F)F)c1nccc(-c2cnn3ncccc23)n1  remaining binding (binding; 1 µM): 86%
CC(=O)N1CCC(c2ccc(C(=O)NC3=NCCN3)cc2C(F)(F)F)CC1  remaining binding (cell-free assay; competition with immobilised ligand; 1 µM): 76%
N#CCCc1ccc2c(c1)-c1[nH]c3ccc([N+](=O)[O-])cc3c1CC(=O)N2  remaining signal (cell-free assay; 0.5 µM): 95.1%
CCC(=O)N[C@@H]1CC[C@H](C(=O)N(C)c2ccc(-c3nc4ccccc4o3)cc2)C1  remaining binding (cell-free assay; competition with immobilised ligand; 1 µM): 100%
COc1cc2ncnc(Nc3ccc(Oc4ccccc4)cc3C)c2cc1OC  inhibition (enzyme activity; inhibitor; 1 µM): 3%
Cc1c(NC(=O)c2cc(C(N)=O)nc3cc(F)ccc23)c(C(F)(F)F)nn1Cc1ccc(C#N)cc1  remaining binding (cell-free assay; competition with immobilised ligand; 1 µM): 72%
CN(C)C1CCN(CC#Cc2nn(C3CCCC3)c3nc(NCc4ccccc4)ncc23)C1 (stereo not shown)  inhibition (enzyme activity; inhibitor; FRET; 0.1 µM): 2%
CN(c1ccnc(CNc2nc(Nc3ccc4c(c3)CC(=O)N4)ncc2C(F)(F)F)n1)S(C)(=O)=O  remaining binding (cell-free assay; competition with immobilised ligand; 1 µM): 81%
CNc1cccc2cc(C(=O)Nc3ccc(C(=O)O)cc3)c(=O)[nH]c12  inhibition (enzyme activity; inhibitor; 10 µM): 3.5%
